Test results published in the RNAGym collection of RNA variant scans (doi:10.1126/science.aae0568).
This sample holds only a part of the variants without activity.

B1: tRNA (parent)
chain: GUUCCGUUGGCGUAAUGGUAACGCGUCUCCCUCCUAAGGAGAAGACUGCGGGUUCGAGUCCCGUACGGAACG

Variants of: B1
Test: yeast fitness relative to wild type (ratio to wild type); higher = fitter; tRNA-Arg(CCU), competitive growth, 37 C, YPD
Procedure, shortened: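 For this measurement, the tRNA-Arg(CCU) gene was varied by chemical synthesis at a 3% per-site mutation rate across 69 sites, and each variant was placed at the native genomic locus in Saccharomyces cerevisiae. The pooled strains went through a 24-hour competition in YPD at 37°C in six parallel replicates, with amplicons from start and end populations read by 100-nucleotide paired-end sequencing. Darwinian fitness relative to wild type followed from the change in each genotype's frequency. Genotypes needed ≥ 100 starting reads, and estimates < 0.5 were set to 0.5.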

Variant	yeast fitness
C4G C5U C49A A70C	0.529
C4A U53C G68C	0.553
C4G C22U	0.976
C4G C22G	0.787
C4G A14U C24G C31G C61G	≤ 0.5
C4G A14G C33U	≤ 0.5
C4G C5U A65G A70C	≤ 0.5
C4G A14G G63A	≤ 0.5
C4G A21C G23C A36U A57U C60G G68C	≤ 0.5
C4A U28C A42G A65U A69C	≤ 0.5
C4G C11U A14G U32C	≤ 0.5
C4G C5G C11A G38A C49U	≤ 0.5
C4A U28A	0.761
C4G C5U A37G C62U	≤ 0.5
C4G A45U C49U A65U	≤ 0.5
C4G A14C C30U A40U C49U	0.504
C4A U35C	0.834
C4A U26C A65C	≤ 0.5
C4A U28C G56A C61U	≤ 0.5
C4G C22U U32C U64C	≤ 0.5
C4G C5G A43G	0.556
C4G C5G G9A C49A	0.739
C4G A20U G25A	≤ 0.5
C4G C24A C34A	0.563

Variant	yeast fitness
C4G C11A U28G U47G C49G U53G C55G	≤ 0.5
C4G C11G U47A C49U	≤ 0.5
C4A U47C A70C	0.749
C4A U28A C31G A40U A65U G68C	≤ 0.5
C4G A42G	0.897
C4G A42C	0.78
C4G C5U U16A C34A G68C	0.508
C4G A40U A42C C61G	≤ 0.5
C4G A15U C29A G48A A65U	0.53
C4G C11A G17A A20G C27U A43U C49G C60U	≤ 0.5
C4G C22U G68C	≤ 0.5
C4G A20G C27A C46U A65U	≤ 0.5
C4G A43C C61A	0.551
C4G C11G A20G A36U G63A A65U C66U	≤ 0.5
C4G A15C C46A G67A	≤ 0.5
C4G A15U A37U	0.541
C4A U32C C66U	0.707
C4G A15U A21G G56A	0.626
C4G A14C G48A C49U	≤ 0.5
C4G C11U A36G	0.57
C4G C11U U19A U32A A37U U64C	≤ 0.5
C4G C5A C11U C27G A65U G68U	≤ 0.5
C4A U32C G58C	0.588
C4G C11A A14C C33G A36C A37C A42C A65U	≤ 0.5

Variant	yeast fitness
C4G A69U A70C	0.771
C4G A40U A42C C66U	0.52
C4G C5U G23A C55A C61A	≤ 0.5
C4G C22G C33U A36C A40U	0.663
C4G A15C C29G G48A	≤ 0.5
C4G C11A A42U	≤ 0.5
C4A U32C C46G	0.599
C4A U26A C34G G38A G68C	≤ 0.5
C4G C11G C55U A70G	≤ 0.5
C4A U16C C27G A42G U53A	≤ 0.5
C4G A37U G51A G52C U59C	≤ 0.5
C4A U13G A45U U47A U59C	≤ 0.5
C4G A14C C30U A40U G52C G67A	≤ 0.5
C4G A21C C27A U28G	0.614
C4G C5G C11U G56A C61A	≤ 0.5
C4G A57U U59G	≤ 0.5
C4G C5U A36G U54C A69C	≤ 0.5
C4A U19G	0.742
C4A U19A	0.854
C4G C5G A14U A20C C34G A37C C49U	0.559
C4A U16G C22U G23U A42C G50C G63C G68C	0.604
C4G A21U C33U A42G A57U	0.683
C4A U16C G17A C31U U54A	≤ 0.5
C4G A21U A36C C61A	0.615

Variant	yeast fitness
C4G A20U C60U A70U	0.651
C4G A14G U26C A36G A37C	≤ 0.5
C4A U32C G68C	0.867
C4G A40G G48A G56C	≤ 0.5
C4G A21C G39C A42U G48C	≤ 0.5
C4G A21C C22U	0.626
C4G A21G A45U C49U U64A	0.556
C4G A20G C27G C29G C55A A57U A69U	0.629
C4A U26G G44C G58A	0.535
C4G C22U G38C	≤ 0.5
C4G A37U C49A G52A C55U G56A	0.688
C4G C22A C55G	≤ 0.5
C4G A14U C60A	0.553
C4G A20G A43G	0.502
C4G C22G C33G A36C A65G	≤ 0.5
C4A U32C G67A	0.655
C4G C11G U26A U54A C60U	≤ 0.5
C4A U16G C22U G23U A42C G50C C66U	≤ 0.5
C4G A14C G25C	0.8
C4A U32G A45G C49U A70U	≤ 0.5
C4G A21G	0.997
C4G A21U	0.696
C4G A37G G51A A57G	0.523
C4G A20U G58C	≤ 0.5

Variant	yeast fitness
C4G C11G A21U A36U G58C	≤ 0.5
C4A U19A G44A U53C A70U	≤ 0.5
C4G A21G A45U C49U C60A	≤ 0.5
C4A U19C U35C	0.685
C4G C5G	0.697
C4G A14G A69C	0.508
C4G A14G A69U	0.52
C4G C11A U35A C49G	0.526
C4G A21U C66G	≤ 0.5
C4A U16C G17A	0.567
C4G A36G U59C	0.667
C4G A20U C66U	≤ 0.5
C4G A21G G67C	0.631
C4A U16C G17A A69U	≤ 0.5
C4G A65C	0.733
C4G C22U C55G	≤ 0.5
C4G C5G U13C U28G	≤ 0.5
C4G C11G U26A A65G	≤ 0.5
C4G A14C G50C C62G	≤ 0.5
C4G A36U C60G	0.655
C4G C11U	0.967
C4G C11G	0.623
C4G C5U G68A	0.602
C4G A21G G50A	0.718

Variant	yeast fitness
C4A U47A G48C	0.559
C4G C22U C46G G63A	≤ 0.5
C4G C5U C22G	≤ 0.5
C4A U32C C33U C49G	≤ 0.5
C4G C11U U19C U28G A45C U53A G63C	≤ 0.5
C4A U16A U32C C62U A70U	≤ 0.5
C4A U16G	0.651
C4G A15G G23A C34G G68A	≤ 0.5
C4A U16A A43C	≤ 0.5
C4G C22G C29A A65C	≤ 0.5
C4G A42U G48A	0.575
C4A U35A A37U	≤ 0.5
C4G A15C U28C C55G A57U	≤ 0.5
C4G C5G A20G A21U C34G C46A C61A	≤ 0.5
C4A U32C A40U	0.517
C4A U19G C31G A45C C46G G56C G63A U64C G67C	≤ 0.5
C4G C11A C30G C61G	≤ 0.5
C4G A36U G58A	≤ 0.5
C4G C5A U19A C24G C29G	≤ 0.5
C4A U19A A69C	0.602
C4G C5G U26G A45C G67A	0.664
C4G A14G G68A	0.59
C4G A45U C62U G68A	≤ 0.5
C4G C11U C49U	0.562

Variant	yeast fitness
C4G A20U G50A G58C C66U	≤ 0.5
C4G C22U C34G G63C	≤ 0.5
C4G C5U U35C A37U C61A	≤ 0.5
C4G A15C U19A	≤ 0.5
C4G A15U C34G A36C	≤ 0.5
C4G C5U C11A C46A U47A U53A	0.566
C4G C11G C22U C46G	≤ 0.5
C4G C11G C22U C46U	≤ 0.5
C4A U53C U64A	≤ 0.5
C4G A14C A42G	≤ 0.5
C4G C11G C31U G41C U54G	0.707
C4G A20G A70C	0.758
C4G A15U G18C G23C C24G G56C A70G	0.586
C4G C11G C55U U59C C61A	≤ 0.5
C4G A43U G51C	≤ 0.5
C4G C24A C46U U64C	≤ 0.5
C4G A21G U28A A69U	≤ 0.5
C4G C11G G52A C55U C61A	≤ 0.5
C4G C11A C30G C60A	≤ 0.5
C4G A14U C66U	≤ 0.5
C4G C5U U26A C34A	≤ 0.5
C4G C5U C49A G56A G63C G68A	≤ 0.5
C4G C5A C11U G18C C46G	≤ 0.5
